Screening results as filed in PubChem BioAssay.
Only some compounds are listed: those with a hit (about 1.5% of all), similar ones and a draw of the others.
EBI2 antag – EBI2 receptor antagonists, beta-arrestin recruitment, primary screen, cell-based, luminescence, 7a,25-OHC stimulation, uHTS | actives 0.81% (n = 360,000) | 7a,25-OHC stimulated | inhibition, % at 5 µM | AID 651636, 2012 | G-protein coupled receptor 183 (Homo sapiens), P32249; in the data active = inhibition above about 38%;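 note: enzyme fragment complementation signal reports receptor beta-arrestin coupling in cells; 0% = agonist plus DMSO wells and 100% = wells without agonist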
APJ antagonist – antagonists of human apelin receptor APJ, primary screen, CHO-K1 cells, beta-arrestin complementation, luminescence. actives 0.32% (n = 330,000). inhibition, % at 20 µM. AID 2521, 2010. P35414;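 active = inhibition above about 40% at 20 µM, limit read from the data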;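 note: cells challenged with 10 nM apelin-13 agonist together with compound; plate controls were apelin-13 plus DMSO wells for no effect and DMSO wells lacking apelin-13 for full effect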
APJ ag – agonists of human apelin receptor APJ, primary screen, CHO-K1 cells, PathHunter beta-arrestin, luminescence. P35414. 0% DMSO wells, 100% apelin. activation, % at 20 µM. actives 0.11% (n = 330,000). AID 2520, 2010;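 active = activation more than six SD over the plate average, tested at 20 µM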;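 note: 0% = DMSO alone and 100% = apelin-13 at 10 nM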
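system = engineered CHO-K1 APJ arrestin reporter cells | input = 1000 cells per well | timing = overnight seeding, 90 min compound at 25 °C, 1 h detection | measured by = enzyme-fragment complementation luminescence | read-out = beta-arrestin recruitment to APJ as agonist activity, luminescent signal | control set = negative DMSO alone, positive Apelin-13 at 10 nM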
CCR6 antagonist – CCR6 receptor antagonists, primary screen, cell-based, CHO-K1, luminescence, beta-arrestin, uHTS; C-C chemokine receptor type 6 (Homo sapiens), P51684; CHO-K1 CCR6 PathHunter beta-arrestin, CCL20-stimulated; inhibition, % at 20 µM; actives 0.49% (n = 340,000); AID 493098, 2011;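 active = compounds whose inhibition of the agonist-driven luminescence signal at 20 µM reaches about 50%, limit read from the data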;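 note: cells stimulated with CCL20 at 14 nM final; plate controls were DMSO with CCL20 for no effect and DMSO without agonist for full effect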
CXCR6 block – CXCR6 receptor inhibitors, primary screen, cell-based, beta-arrestin, luminescence, CHO-K1 PathHunter, 1536-well. actives 0.36% (n = 360,000). AID 602244, 2012. C-X-C chemokine receptor type 6 (Homo sapiens), O00574. inhibition, % at 20 µM; in the data active = inhibition above about 34%, passing the limit was not always enough;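 note: antagonist mode with CXCL16 agonist at 10 nM final; 0% = 10 nM CXCL16 with DMSO and 100% = unstimulated wells without agonist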
Target sequence (O00574 whole entry, looked up): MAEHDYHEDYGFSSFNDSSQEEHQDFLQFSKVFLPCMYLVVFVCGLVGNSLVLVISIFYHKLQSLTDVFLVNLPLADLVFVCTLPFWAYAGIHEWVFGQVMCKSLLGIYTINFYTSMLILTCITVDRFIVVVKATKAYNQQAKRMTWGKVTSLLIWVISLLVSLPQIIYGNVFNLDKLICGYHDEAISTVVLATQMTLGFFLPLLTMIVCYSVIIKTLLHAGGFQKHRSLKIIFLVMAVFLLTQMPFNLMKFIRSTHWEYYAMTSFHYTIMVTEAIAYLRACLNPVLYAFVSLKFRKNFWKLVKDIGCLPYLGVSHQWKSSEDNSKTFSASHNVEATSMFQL
EBI2 antag conf – EBI2 antagonist hit retest, beta-arrestin, confirmation, cell-based, single concentration, luminescence, 7a,25-OHC stimulation; shares compounds with EBI2 antag; 7a,25-OHC antagonism; inhibition, % at 5 µM; actives 29% (n = 2,400); AID 651997, 2013;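 active = inhibition of at least 50%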
EBI2 ag – EBI2 agonist activity of antagonist hits, confirmation, counter-screen for EBI2 antagonist project, cell-based, single concentration, agonist mode, luminescence; EBI2-expressing cells, 60 min; 0% vehicle, 100% 7α,25-dihydroxycholesterol control; 2,400 tested, under 10 active; AID 652000, 2013; activation, % at 5 µM; shares compounds with EBI2 antag;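 active = activation of at least 50%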
bGal counter – E. coli beta-galactosidase enzyme inhibition, confirmation, counter-screen for EBI2 antagonist project, biochemical, luminescence, single concentration; shares compounds with EBI2 antag; purified beta-galactosidase, luminescent Galacton Star, 15 min; inhibition, % at 5 µM; actives 1% (n = 2,400);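 active = replicate-average signal at least 3 plate SD below neutral wells, shown as high inhibition, flagging enzyme-inhibiting false positives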;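 note: 0% = DMSO wells with enzyme and 100% = wells lacking enzyme; higher means stronger loss of beta-gal luminescence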
The depositor's hits bear a star; . = no result shown.

SMILES | EBI2 antag | APJ antagonist | APJ ag | CCR6 antagonist | CXCR6 block | EBI2 antag conf | EBI2 ag | bGal counter
O=[N+]([O-])C1=CC=C2C(=NC3(CCCCC3)N2O)C1=NC1CCCCC1 | 48.1* | -1.8 | -3.2 | 14.7 | 6.8 | 19.8 | 2.0 | 2.5
CCOC(=O)[C@]12CCC=C1N(Cc1ccc(Cl)cc1Cl)C(=O)[C@H](CC(=O)N1CCSCC1)C2 | 5.1 | . | . | . | 6.5 | . | . | .
OC[C@@H]1CN(Cc2cccc3ccccc23)C[C@H](n2cnc3c(NCc4ccco4)ncnc32)O1 | -15.3 | . | . | . | 0.8 | . | . | .
CCCCCc1ccc(-c2cn(Cc3ccc(C(=O)c4ccccc4)cc3)nn2)cc1 | -9.6 | -5.3 | -0.1 | -2.9 | -4.3 | . | . | .
Cc1ccc(OCC(=O)N2CCC3(CC2)CC(=O)c2ccccc2O3)cc1 | 86.3* | 3.5 | -0.1 | -2.8 | 3.7 | 59.8* | 1.2 | 5.5
O=C(COc1ccc(Br)cc1)Nc1ccc(S(=O)(=O)Nc2ccccn2)cc1 | 43.5* | -7.5 | 2.2 | 3.5 | 2.4 | 25.4 | -0.9 | -10.3
OC[C@H]1O[C@@H](c2nc(-c3ccc(Br)cc3)no2)C[C@@H]1O | -9.8 | . | . | . | -0.3 | . | . | .
Cn1cc(C(=O)c2ccc(Cl)cc2)cc1-c1nc2ccccc2n1C | 63.6* | 11.0 | -1.1 | -8.4 | -1.8 | 42.3 | -0.4 | 8.5
COc1cccc(NC(=O)c2ccc3c(c2)C(=O)N(CC2CCCO2)C3=O)c1 (configuration not stated) | 60.1* | 1.0 | -2.1 | 1.3 | -3.3 | 32.0 | 0.4 | 8.3
COCCNC(=O)C[C@@H]1C[C@H]2c3cc(NC(=O)Nc4ccc(F)cc4)ccc3O[C@H]2[C@H](CO)O1 | -2.0 | . | . | . | -0.8 | . | . | .
Cc1ccc(C(=O)NC(=S)NNC(=O)c2ccccc2)cc1 | 0.6 | 1.3 | -4.0 | 18.5 | 13.4 | . | . | .
O=C(COc1ccc(F)cc1)N1CCC(Cc2ccccc2)CC1 | 74.5* | 23.5 | -4.8 | 3.1 | -4.3 | 50.3* | 0.9 | 9.6
O=C(Nc1cccc(F)c1)C1CCN(C(=O)c2ccc(Br)cc2)CC1 | 45.5* | -2.3 | -3.3 | 17.4 | 2.2 | 20.8 | -1.6 | -8.2
O=C(N/N=C/c1ccc(Cl)cc1Cl)c1cccc(F)c1 | 44.6* | 4.4 | -1.0 | 7.7 | 1.1 | 40.6 | 2.4 | 3.0
Clc1ccc(-c2csc3ncnc(N4CCc5ccccc5C4)c23)cc1 | 44.4* | 11.0 | -3.5 | 0.9 | -1.6 | 24.4 | -1.6 | -8.8
OCc1ccccc1-c1nc(NCc2ccccc2)nc2ccsc12 | -0.4 | . | . | . | -5.0 | . | . | .
COc1ccccc1NC(=O)Nc1nnc([C@H]2C[C@H](O)[C@@H](CO)O2)s1 | -2.9 | . | . | . | 3.9 | . | . | .
COc1cccc(CNC(=O)[C@@H]2CCCN2C(=O)[C@H]2CCCCN2C(=O)c2cccs2)c1 | -12.1 | . | . | . | -3.4 | . | . | .
O=C(Nc1ccc(N2CCN(C(=O)c3cccs3)CC2)cc1)c1ccco1 | 9.6 | 15.0 | 1.3 | 7.0 | -5.7 | . | . | .
CC(O)(c1cccc(F)c1)c1nc(-c2ccc3ccccc3c2)cs1 (configuration not stated) | 6.6 | . | . | . | -17.1 | . | . | .
Cc1ccccc1NC(=O)Cc1nc(COC(=O)Cc2cccc(C(F)(F)F)c2)cs1 | -7.1 | . | . | . | -2.0 | . | . | .
